Screens: PubChem, Sanford-Burnham Center for Chemical Genomics
Shown are actives, neighbours in structure and some others; about 1.5% of the full set was active somewhere.
CCR6 antag – CCR6 (human) receptor antagonism | CHO-K1 CCR6 PathHunter beta-arrestin, luminescence, CCL20-stimulated | inhibition, % at 20 µM | P51684 | 340,000 compounds, 0.49% hits;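 active = compounds whose inhibition of the agonist-driven luminescence signal at 20 µM reaches about 50%, limit read from the data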;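 also: cells stimulated with CCL20 at 14 nM final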
Target sequence (P51684 whole entry, looked up): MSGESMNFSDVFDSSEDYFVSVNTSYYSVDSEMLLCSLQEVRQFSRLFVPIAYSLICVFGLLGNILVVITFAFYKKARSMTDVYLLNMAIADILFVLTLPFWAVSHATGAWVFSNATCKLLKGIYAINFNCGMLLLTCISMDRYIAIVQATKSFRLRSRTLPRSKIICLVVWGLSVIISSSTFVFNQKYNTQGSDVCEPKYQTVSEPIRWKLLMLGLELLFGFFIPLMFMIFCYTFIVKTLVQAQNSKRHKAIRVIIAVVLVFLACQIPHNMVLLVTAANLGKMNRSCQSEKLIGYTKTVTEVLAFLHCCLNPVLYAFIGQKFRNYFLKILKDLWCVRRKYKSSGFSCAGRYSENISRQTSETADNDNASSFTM
APJ antag – antagonists of human APJ apelin receptor | P35414 | CHO-K1 APJ beta-arrestin complementation, luminescence | inhibition, % at 20 µM | 330,000 compounds, 0.32% hits;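 active = inhibition above about 40% at 20 µM, limit read from the data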;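 also: cells challenged with 10 nM apelin-13 agonist together with compound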
APJ ag – activates the human apelin receptor APJ. 330,000 compounds, 0.11% hits. activation, % at 20 µM. CHO-K1 APJ PathHunter beta-arrestin, luminescence; 0% DMSO wells, 100% apelin. AID 2520. P35414;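 active = activation more than six SD over the plate average, tested at 20 µM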
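Material: CHO-K1 APJ beta-arrestin complementation cell line; Input: cell density 1000 per well; Incubation: compound stimulation 90 min at 25 °C, detection 60 min; Signal: luminescence from split beta-galactosidase complementation, Galacton Star/Emerald II substrate; Controls: DMSO-only wells as negative, 10 nM Apelin-13 as positive control.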
EBI2 block – blocks human EBI2 receptor beta-arrestin signaling; P32249; EBI2 beta-arrestin recruitment, luminescence, 7a,25-OHC stimulated; inhibition, % at 5 µM; 360,000 compounds, 0.81% hits; in the data active = inhibition above about 38%;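 also: enzyme fragment complementation signal reports receptor beta-arrestin coupling in cells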
CXCR6 inh – blocks human CXCR6 beta-arrestin recruitment | CHO-K1 PathHunter CXCR6 beta-arrestin, luminescence | inhibition, % at 20 µM | 360,000 compounds, 0.36% hits | AID 602244; in the data active = inhibition above about 34%, passing the limit was not always enough;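 also: antagonist mode with CXCL16 agonist at 10 nM final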
EBI2 conf – confirmation of human EBI2 receptor antagonists; EBI2 beta-arrestin luminescence, 7a,25-OHC antagonism; AID 651997; shares compounds with EBI2 block; inhibition, % at 5 µM; 2,400 compounds, 29% hits;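 active = inhibition of at least 50%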
EBI2 ag – activates EBI2, counter-screen for EBI2 antagonists; EBI2-expressing cells, agonist mode, luminescence, 60 min; 0% vehicle, 100% 7α,25-dihydroxycholesterol control; activation, % at 5 µM; 2,400 tested, under 10 active; AID 652000; shares compounds with EBI2 block;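 active = activation of at least 50%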
bGal counter – beta-galactosidase inhibition counter-screen. AID 652176. shares compounds with EBI2 block. inhibition, % at 5 µM. purified beta-galactosidase, luminescent Galacton Star, 15 min. 2,400 compounds, 1% hits;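 active = replicate-average signal at least 3 plate SD below neutral wells, shown as high inhibition, flagging enzyme-inhibiting false positives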;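 also: higher means stronger loss of beta-gal luminescence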
Hits are given with their value; n = inactive; x = not tested or not shown.

SMILES	CCR6 antag	APJ antag	APJ ag	EBI2 block	CXCR6 inh	EBI2 conf	EBI2 ag	bGal counter
O=C(Nc1ccc(Oc2ccccc2)nc1)C1CCCCN1Cc1ccco1 (configuration not stated)	n	n	n	54	n	n	n	n
COc1ccc2[nH]c(=O)cc(C(=O)O)c2c1	n	n	n	n	n	x	x	x
Cc1c(NC(=O)CSc2nnc(C(C)N(C)C)n2-c2ccccc2)c(=O)n(-c2ccccc2)n1C (configuration not stated)	n	x	x	n	n	x	x	x
CCCc1cc(C(=O)N2CCCN(C)CC2)cs1	n	n	n	n	n	x	x	x
Cc1ccc2c(CC(=O)N3CCN(S(=O)(=O)c4ccccc4)CC3)coc2c1	n	n	n	n	n	x	x	x
Oc1csc(Cc2nc(-c3ccc(-c4ccccc4)cc3)cs2)n1	n	n	n	n	n	x	x	x
CSc1ccc(C2=CC(=O)C[C@H](c3ccc(F)cc3)C2)cc1	n	n	n	66.0	n	50.3	n	n
COc1ccc(NC(=S)NNC(=S)Nc2cccc(C(F)(F)F)c2)cc1	n	n	n	n	n	x	x	x
CCOC(=O)C1=CCN(S(=O)(=O)c2ccccc2C)C1c1ccc(Cl)cc1 (configuration not stated)	x	x	x	n	n	x	x	x
CCCOC(=O)c1ccc(NC(=O)CSC2=Nc3ccccc3C3CC=NN23)cc1 (configuration not stated)	n	n	n	40	n	n	n	n
COCCCn1c(=O)/c(=C\c2ccccc2OC(F)F)s/c1=C(/C#N)C(=O)NC(C)C	n	n	n	60	n	51	n	n
CCOC(=O)C1CCN(C(=O)c2cc3cc(Cl)ccc3[nH]2)CC1	n	n	n	89	n	67	n	n
O=C(NCCc1ccccc1)c1ccc(CS(=O)Cc2ccc(Cl)cc2)o1 (configuration not stated)	n	n	n	60.0	n	n	n	n
O=C1C=C(c2cc(Cl)cc(Cl)c2)C[C@@H](c2ccc(F)cc2)C1	n	n	n	47.5	n	n	n	n
CC1(C(=O)NS(=O)(=O)c2ccc(C#N)cc2)CCN1C(=O)Cc1cc(F)ccc1F (configuration not stated)	x	x	x	n	n	x	x	x
CCOc1ccc(C(=O)N2CCCN(C(=O)c3ccc(OCC)cc3)CC2)cc1	n	n	n	45.1	n	n	n	n
O=C(/C=C/c1ccco1)N1CCN(c2ccccc2)CC1	n	n	n	n	n	x	x	x
CCCNC(=O)C1(C)CCN(C(=O)Cc2ccc3ccccc3c2)C1 (configuration not stated)	x	x	x	n	n	x	x	x
O=C(Nc1ccccc1Cl)c1cc(C2CCCN(C(=O)c3cccc(O)c3)C2)on1 (configuration not stated)	x	x	x	n	n	x	x	x
C/C(=N\Nc1ncnc2sc(C)c(C)c12)c1ccccn1	n	47	n	55	n	53	n	n
COc1cccc(C(=O)Nc2ccc3ccccc3c2)c1	n	n	n	n	n	x	x	x
CC(C)C[C@H]1CNC(=S)N1CC1CCCN1C[C@H](CC(C)C)N1C[C@H](Cc2ccc(O)cc2)N(CC2CCCCC2)C1=S (some centres not stated)	n	x	x	n	n	x	x	x
COC(=O)c1cc(=O)n(Cc2ccc3c(c2)OCO3)c(=Nc2ccc(F)cc2)s1	n	n	n	66	n	n	n	n
O=C(O)Cn1c(=O)n(Cc2ccccc2)c2ccccc21	n	n	n	n	n	x	x	x
Cc1[nH]n(-c2ccccc2)c(=O)c1/C=N/O	n	n	n	n	n	x	x	x
SMILES	CCR6 antag	APJ antag	APJ ag	EBI2 block	CXCR6 inh	EBI2 conf	EBI2 ag	bGal counter
CCc1nc2c(OCc3ccc(F)c(F)c3)cccn2c1N(C)C(=O)C1CC1	x	x	x	n	n	x	x	x
CC(C)C[C@H]1CN(CCCC[C@@H]2CNC(=O)C(=O)N2CCc2ccccc2)C(=O)C(=O)N1CCC1CCCCC1	x	x	x	n	n	x	x	x
CCc1ccc(/C=C/C(=O)c2ccc(N3CCOCC3)cc2)cc1	n	n	n	83	n	53	n	n
N#Cc1cc(-c2ccccc2)nnc1Oc1ccccc1	n	n	n	n	n	x	x	x
O=C(/C=C/c1ccco1)N1CCN(C/C=C/c2ccccc2)CC1	n	n	n	63	n	n	n	n
COc1ccccc1-c1cc(NC(C)=O)c2ncc(-c3ccc(S(C)(=O)=O)cc3)n2c1	x	x	x	n	n	x	x	x
Cc1cccc(OCC(=O)NC2CCCc3ccccc32)c1C (configuration not stated)	n	n	n	57	n	58	n	n
